Key:
[1] = test system: H3K14ac sites in the C2C12 cell nucleus; assay: Immunofluorescence co-localization with H3K14ac in C2C12 cell nucleus; assay type: cell-based, mouse; settings: ectopically expressed EGFP-fusion DPF3b; confocal fluorescence imaging
Method in brief: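 C2C12 myoblasts grown in DMEM with 10% fetal calf serum were transfected with full-length human DPF3b fused to EGFP. H3K14ac was stained with the same anti-H3K14ac antibody used for ChIP and a Texas Red-conjugated secondary. Nuclear overlap of the EGFP and Texas Red signals was imaged on an automated confocal microscope and images were overlaid.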

[2] = test system: H3K14ac at the mouse Pitx2 promoter site; assay: Re-ChIP; assay type: cell-based; settings: transfected C2C12 cells, qualitative
Pitx2 = assay: Endogenous Pitx2 transcript level in transfected C2C12 cells; assay type: cell-based, mouse; settings: C2C12 cells 2 days following transfection

B1: DPF3b: full length human DPF3b cloned into pEGFP-C1 vector, transfected in C2C12 cells (protein)
chain: MATVIHNPLKALGDQFYKEAIEHCRSYNSRLCAERSVRLPFLDSQTGVAQNNCYIWMEKRHRGPGLAPGQLYTYPARCWRKKRRLHPPEDPKLRLLEIKPEVELPLKKDGFTSESTTLEALLRGEGVEKKVDAREEESIQEIQRVLENDENVEEGNEEEDLEEDIPKRKNRTRGRARGSAGGRRRHDAASQEDHDKPYVCDICGKRYKNRPGLSYHYAHTHLASEEGDEAQDQETRSPPNHRNENHRPQKGPDGTVIPNNYCDFCLGGSNMNKKSGRPEELVSCADCGRSGHPTCLQFTLNMTEAVKTYKWQCIECKSCILCGTSENDDQLLFCDDCDRGYHMYCLNPPVAEPPEGSWSCHLCWELLKEKASAFGCQA
modifications: left off: EGFP, end not stated, kept
[1]
  co-localization with H3K14ac sites in C2C12 cell nucleus: co-localized with H3K14ac sites
[2]
  DPF3b/H3K14ac interaction at Pitx2 promoter: interacts with H3K14ac at the Pitx2 promoter site
Pitx2
  enhancement of endogenous Pitx2 transcript: more than 3 fold
